Screening results (PubChem BioAssay)
Vif imaging – inhibitors of HIV Vif; HEK293T cells, Vif self-association by quenched fluorescence, imaging, 24 h; inhibition, % at 7.49 µM; 340,000 compounds, 0.35% hits; in the data active = inhibition above about 50%, passing the limit was not always enough; inconclusive = no clear call, values can overlap the other calls; inactive = below about 31%
PGC1a acetyl inh – PGC1a acetylation modulation, inhibitor mode. U2OS PGC1a acetylation, AlphaScreen anti-acetyl-lysine; with virally co-expressed GCN5 acetyltransferase. inhibition, % at 15.6 µM. 350,000 compounds, 0.17% hits;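 active = every replicate shows inhibition of at least 40%; inconclusive = mean inhibition at least 40% but some replicate below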
PglD inh – blocks C. jejuni PglD acetyltransferase activity. purified PglD enzyme, DTNB colorimetric CoA detection. inhibition, % at 12.5 µM. 360,000 compounds, 0.098% hits; in the data active = inhibition above about 16%, passing the limit was not always enough; inconclusive = no clear call, values can overlap the other calls
rRNA inh HTS – selective bacterial rRNA inhibition in E. coli. 350,000 compounds, 1.6% hits. AID 720706. E. coli WT GFP vs humanized-ribosome RFP mutants, fluorescence, 24 h; hits give low values; DMSO median 0, no signal -100. GFP signal change (wild-type ribosome), % (test concentration not listed);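 active = significant combined selectivity score with lowered wild-type GFP, culture density cut under 30%, mutant RFP and density less affected; inactive = any of these conditions unmet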
Cneo AK release – causes C. neoformans cell lysis; adenylate kinase release luminescence, 4 h; normalised: neutral wells 0, clomiphene wells 100; lysis activity, % at 15 µM; 360,000 compounds, 0.2% hits;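 active = mean lysis activity across replicates of at least 80%, whatever share of replicates individually reach that level; inactive = mean lysis activity below 80%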
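Material – log-phase Cryptococcus neoformans yeast cells · Input – 5 × 10^6 yeast cells/mL · Medium – fresh YPD growth medium · Doses – single compound concentration per well · Timing – static 4 h at 37 °C with compound, 1 h detection · Detection – adenylate kinase release luminescence · Read-out – signal increase indicating cell lysis · Control set – Clomiphene as positive lysis control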
FGF22 binding – binders of recombinant human FGF22 by thermal shift; activity (Tm shift, normalised), % at 9.99 µM; 340,000 compounds, 1.5% hits; Q9HCT0; SYPRO orange fluorescence; percent of sucrose octasulfate shift, DMSO zero;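 active = mean Tm shift, scaled 0 neutral to 100 positive control, at about 1.3% or above, every replicate too, limit read from the data; inconclusive = no clear call, values can overlap the other calls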
Target sequence (Q9HCT0 whole entry, looked up): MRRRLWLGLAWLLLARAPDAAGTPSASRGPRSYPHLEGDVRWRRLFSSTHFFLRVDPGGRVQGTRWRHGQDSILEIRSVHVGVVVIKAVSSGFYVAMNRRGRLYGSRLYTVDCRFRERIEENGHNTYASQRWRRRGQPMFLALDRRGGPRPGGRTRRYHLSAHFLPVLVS
AID977621 – wild-type E. coli growth inhibition versus H69 humanized strain – H69 mutant RFP, wild-type GFP, cherry-pick, dose response; activity change, negative = inhibition at 50 µM; AID 977621; fluorescence, 24 h; 1,900 tested, under 10 active; shares compounds with rRNA inh HTS;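 active = Wild-type ribosome reporter drop at least double the humanized mutant ribosome reporter drop, growth loss under a set limit; inconclusive = no clear call, values can overlap the other calls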;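 note: wild-type GFP and H69 mutant RFP strains grown together 50/50 in each well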
AID977628 – growth of wild-type and h24-humanized E. coli strains – h24 mutant RFP vs wild-type GFP, cherry-pick, dose response. shares compounds with rRNA inh HTS. E. coli WT GFP strain growth, fluorescence, 24 h. activity change, negative = inhibition at 50 µM. 1,900 tested, under 10 active;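 active = compound lowering the normal-ribosome reporter at least twice as much as the humanized-ribosome reporter, growth loss under a set limit; inconclusive = no clear call, values can overlap the other calls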;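 note: wild-type GFP and h24 humanized RFP strains co-cultured 1 to 1 per well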
Of the large screens only hits and unclear results are named; the others gave an inactive call (follow-up assays come after a bar, where shown). Hits are enriched below; roughly 2.9% of the tested compounds scored in any of these assays.

COC(=O)C1=C(C)NC(=O)NC1c1cn(-c2ccccc2)nc1-c1cccs1 (stereo not given)	none (no result: rRNA inh HTS, FGF22 binding)
CCOC(=O)c1cc(-c2ccc(OC)cc2)n[nH]1	rRNA inh HTS -25.5 (no result: PglD inh, Cneo AK release) | AID977621 inactive | AID977628 inactive
C#CC(C)(C)NC(=O)c1ccc(-c2ccccc2F)cc1	rRNA inh HTS -23.1 (no result: PGC1a acetyl inh, PglD inh, Cneo AK release) | AID977621 inactive | AID977628 inactive
O=[N+]([O-])c1ccc(Cl)cc1NCc1cccnc1	rRNA inh HTS -21.1 (no result: PglD inh, Cneo AK release) | AID977621 inactive | AID977628 inconclusive
CC(CCC(=O)O)C1CC[C@@]2(C)C3C(=O)CC4C(C)(C)C(O)CC[C@]4(C)C3C(=O)C[C@]12C (stereo not given in full)	Vif imaging inconclusive, rRNA inh HTS -22 | AID977621 inactive
Cc1[nH]c2ccccc2c1C(=O)CCl	none (no result: PGC1a acetyl inh, PglD inh, Cneo AK release)
C#CCOc1nc(Nc2cccc([N+](=O)[O-])c2)nc(OCC#C)n1	rRNA inh HTS -18 (no result: Vif imaging) | AID977621 inactive | AID977628 inactive
O=C(O)CCCCCCCCc1cn(Cc2ccc(C(=O)c3ccccc3)cc2)nn1	none (no result: Vif imaging)
Cc1ccc(NC(=O)C(=O)NCC2CCCO2)cc1C (stereo not given)	none (no result: PglD inh, Cneo AK release)
COCc1c(C#N)c(NCCc2ccc(F)cc2)nc(C)c1[N+](=O)[O-]	rRNA inh HTS -17 (no result: PGC1a acetyl inh, PglD inh, Cneo AK release) | AID977621 inactive | AID977628 inactive
CCCc1nc2cc(C)c(Br)c(C)n2c1CC1CCCCC1	rRNA inh HTS -20 (no result: Vif imaging, PGC1a acetyl inh, PglD inh, Cneo AK release) | AID977628 inactive
COc1cccc(N2CCN(C(=O)CCc3nnc4ccc(N5CCCC5)nn34)CC2)c1	none
N#Cc1ccc(C(=O)Nc2ccn(-c3ccccc3)n2)cc1	rRNA inh HTS -14 (no result: PGC1a acetyl inh, PglD inh, Cneo AK release) | AID977621 inactive
O=C(COC(=O)[C@@H]1CC(O)CN1S(=O)(=O)c1ccccc1[N+](=O)[O-])c1ccccc1 (stereo not given in full)	none
COc1cccc(CN(C)Cc2nc(Cc3ccccc3Cl)no2)c1	rRNA inh HTS -26 (no result: PGC1a acetyl inh, PglD inh, Cneo AK release) | AID977621 inactive | AID977628 inconclusive
Cc1cc(NC(=O)CN2CCN(c3cccc(Cl)c3)CC2)no1	rRNA inh HTS -15 (no result: PglD inh, Cneo AK release) | AID977628 inconclusive
COC(=O)c1ccc(COC(=O)c2ccccc2OC)cc1	none (no result: PGC1a acetyl inh, PglD inh, rRNA inh HTS, Cneo AK release, FGF22 binding)
CC(C)(C)NC(=O)C(c1ccncc1)N(Cc1ccc(F)cc1)C(=O)c1ccc(-c2ccccc2)[nH]1 (stereo not given)	rRNA inh HTS -21 (no result: PglD inh, Cneo AK release) | AID977621 inactive | AID977628 inactive
CC(=O)N(C)C[C@H]1[C@H](c2ccc(-c3cccnc3)cc2)[C@@H](CO)N1C(=O)C1CC1	none (no result: Vif imaging)
O=C(Cc1coc2ccc3ccccc3c12)NCc1ccccc1	rRNA inh HTS -26 | AID977621 inactive
COc1cc(SC)ccc1C(=O)NCCc1c[nH]c2ccccc12	none
C[C@@H]1CN([C@@H](C)CO)C(=O)c2cc(-c3cccc(F)c3)cnc2O[C@@H]1CN(C)C	none (no result: Vif imaging)
O=C(CSc1nnc(-c2ccccc2F)n1C1CC1)Nc1cccnc1Cl	rRNA inh HTS -16 | AID977621 inactive | AID977628 inactive
O=[N+]([O-])c1ccc2c(c1)S(=O)c1ccccc1-2 (stereo not given)	rRNA inh HTS -23 | AID977621 inactive | AID977628 inactive
NC(=O)c1nsc(C(=O)N(Cc2ccco2)C(C(=O)NCc2ccc(F)cc2)c2ccc(O)cc2)c1N (stereo not given)	none (no result: PGC1a acetyl inh)
COc1ccc(C(=O)CSc2nc3ccccc3n2CC(=O)c2ccccc2)cc1	rRNA inh HTS -27.8 | AID977621 inactive | AID977628 inactive
COc1cccc(C(=O)Nc2nnc(S(=O)(=O)N(C)Cc3ccccc3)s2)c1	rRNA inh HTS -22.6 | AID977621 inactive | AID977628 inactive
